Experimental data published in paper PMC5756105 (Journal of proteome research, 2017).
Structures can show the parent of a compound that is named as a salt. Where two headings read alike, the source gives them in different places.

Legend:
hMSCs = assay: CCK-8 cell viability assay on 96-well plates, basal hMSCs; assay type: cell-based, human; settings: for reduction in toxicity from basal hMSCs to their osteogenic progenies: basal hMSCs vs OD1-OD6; for IC50: read-out: IC50 hMSC
hiPSCs = assay: CCK-8 cell viability assay on 96-well plates, basal hiPSCs; assay type: cell-based, human; settings: for higher sensitivity of hiPSCs compared to basal hMSCs: ratio of IC50, hiPSCs vs basal hMSCs; for IC50: read-out: IC50 hiPSC; for dependency of effects on stages of hepatogenic differentiation of hiPSCs: Phase I-III
basal hMSCs = assay: qHTS CellTiter-Glo viability assay in 1536-well format, basal hMSCs; assay type: cell-based, human; settings: qHTS CTG, basal vs osteogenesis day 1
Method in brief: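 hMSCs were seeded at 500 cells/well directly in basal or osteogenic differentiation medium (osteogenesis day 1 arm) and held 24 h at 37°C/5% CO₂. A LOPAC library was then added at seven concentrations (0.0029–46 μM, 1:5 serial dilutions) for 48 h. ATP was read by CellTiter-Glo luminescence after 30 min at room temperature. IC₅₀ and efficacy came from dose-response curves, with hit cutoffs of efficacy ≥ 50% and IC₅₀ ≤ 20 μM.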

hMSC-OD1 = assay: CCK-8 cell viability assay on 96-well plates, hMSCs osteogenesis Day 1; assay type: cell-based; settings: Homo sapiens, read-out: IC50 hMSC-OD1
hMSC-OD3 = assay: CCK-8 cell viability assay on 96-well plates, hMSCs osteogenesis Day 3; assay type: cell-based; settings: Homo sapiens, read-out: IC50 hMSC-OD3
hMSC-OD6 = assay: CCK-8 cell viability assay on 96-well plates, hMSCs osteogenesis Day 6; assay type: cell-based; settings: Homo sapiens, read-out: IC50 hMSC-OD6
[1] = tested on: hepatic differentiation Phase I cells; assay: CCK-8 cell viability assay, hiPSCs at end of hepatogenic differentiation Phase I; assay type: cell-based; settings: Homo sapiens, HepA, 48 h, read-out: IC50 Hepa Diff Phase I
[2] = tested on: hepatic differentiation Phase II cells; assay type: cell-based; settings: Homo sapiens, HepA, 48 h, read-out: IC50 Hepa Diff Phase II
[3] = tested on: hepatic differentiation Phase III cells; assay type: cell-based; settings: Homo sapiens, HepA, 48 h, read-out: IC50 Hepa Diff Phase III
[4] = basal hMSCs, 48-hour treatment, CCK-8, mean ± s.e.m., n=3
[5] = basal hiPSCs, 48-hour treatment, CCK-8, mean ± s.e.m., n=3

Question: With `CC[n+]1c(/C=C/C=C2/N(C)c3ccccc3C2(C)C)sc2ccccc21.[I-]` [AC-93253] as the molecule, how does the “reduction in toxicity from basal hMSCs to their osteogenic progenies” value (hMSCs) read?
Answer: Its value is 3~4 fold.

Question: And the IC50 (hMSCs; [4])?
Answer: Its IC50 is 3.94 ± 1.18 µM.

Question: And the “higher sensitivity of hiPSCs compared to basal hMSCs” value (hiPSCs)?
Answer: Its value is “more than 30 times”.

Question: What about the IC50 (hiPSCs; [5]) of the same molecule?
Answer: Its IC50 is 0.09 ± 0.038 µM.

Question: And the “toxicity to basal hMSCs versus osteogenic hMSCs in primary screening” value (basal hMSCs)?
Answer: Its value is “much higher toxicity”.

Question: Which results are given for `C[C@@]12C(=O)OC(=O)[C@]1(C)[C@H]1CC[C@@H]2O1` [Cantharidin, cantharidin]?
Answer: IC50 (hMSCs; Homo sapiens, 48 h): 1.54 ± 0.5 µM; reduction in toxicity from basal hMSCs to their osteogenic progenies (hMSCs): 3~4 fold; IC50 (hMSC-OD1): 3.98 ± 0.69 µM; IC50 (hMSC-OD3): 4.95 ± 1.33 µM; IC50 (hMSC-OD6): 6.17 ± 2.55 µM; IC50 (hiPSCs; Homo sapiens, 48 h): 4.36 ± 1.4 µM; dependency of effects on stages of hepatogenic differentiation of hiPSCs (hiPSCs): not significantly dependent; IC50 [1]: 2.7 ± 0.49 µM; IC50 [2]: 2.58 ± 0.28 µM; IC50 [3]: 1.12 ± 0.34 µM

Question: Which results are given for `CC(=O)[C@]1(O)Cc2c(O)c3c(c(O)c2[C@@H](O[C@H]2C[C@H](N)[C@H](O)[C@H](C)O2)C1)C(=O)c1ccccc1C3=O` [Idarubicin, idarubicin hydrochloride]?
Answer: decrease in toxicity from basal to OD6 (hMSCs; hMSCs, basal vs OD6, p<0.001): 28 fold; IC50 (hMSCs; [4]): 0.38 ± 0.074 µM; IC50 (hMSC-OD1): 2.96 ± 0.22 µM; IC50 (hMSC-OD3): 7.43 ± 4.56 µM; IC50 (hMSC-OD6): 10.8 ± 0.43 µM; IC50 (hiPSCs; Homo sapiens, 48 h): 0.004 ± 0.001 µM; dependency of effects on stages of hepatogenic differentiation of hiPSCs (hiPSCs): significantly dependent; higher sensitivity of hiPSCs compared to basal hMSCs (hiPSCs): more than 30 times; IC50 [1]: 0.07 ± 0.003 µM; IC50 [2]: 1.25 ± 0.23 µM; IC50 [3]: 4.99 ± 1.38 µM

Question: What does the source list for `O=C1C(SCCO)=C(SCCO)C(=O)c2ccccc21` [NSC 95397]?
Answer: differentiation-stage dependency of toxicity on hMSCs (hMSCs; basal hMSCs vs OD1 to OD6): not differentiation-stage dependent; IC50 (hMSCs; [4]): 6.55 ± 1.76 µM; IC50 (hiPSCs; [5]): 6.91 ± 3.01 µM
